Measurements as given in ChEMBL document CHEMBL4368874, “Synthesis, biological evaluation, and structure activity relationship (SAR) study of pyrrolidine amide derivatives as N-acylethanolamine acid amidase (NAAA) inhibitors” (Medchemcomm, 2019).
The source made the active and inactive calls. No cut-off for these calls is given here.

Columns and labels:
[1] = target: T1, N-acylethanolamine-hydrolyzing acid amidase (Rattus norvegicus, UniProt Q5KTC7); assay: Inhibition of rat NAAA expressed in HEK293 cells using heptadecenoylethanolamide as substrate after 30 mins HPLC-MS/MS analysis
T1 sequence (Q5KTC7 whole entry): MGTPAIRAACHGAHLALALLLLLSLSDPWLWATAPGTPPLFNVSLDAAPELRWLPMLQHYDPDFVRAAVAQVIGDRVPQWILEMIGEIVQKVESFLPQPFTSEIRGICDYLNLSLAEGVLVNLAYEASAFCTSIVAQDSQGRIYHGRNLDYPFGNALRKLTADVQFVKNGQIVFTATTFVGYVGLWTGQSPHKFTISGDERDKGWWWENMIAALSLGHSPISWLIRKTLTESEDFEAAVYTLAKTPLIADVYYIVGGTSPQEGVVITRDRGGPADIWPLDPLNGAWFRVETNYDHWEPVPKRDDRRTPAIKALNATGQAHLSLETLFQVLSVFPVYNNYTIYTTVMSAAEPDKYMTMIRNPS
In short: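 Enzyme source: HEK293 cells stably overexpressing rat NAAA, grown in DMEM/10% FBS with G418. Cells were sonicated in 20 mM Tris-HCl pH 7.5 with 0.32 M sucrose, and the 800 × g supernatant was used. 30 µg protein was incubated with 25 µM heptadecenoylethanolamide for 30 min at 37 °C in 50 mM phosphate pH 4.5 with 0.1% Triton X-100 and 3 mM DTT. Stopped with methanol containing heptadecanoic acid internal standard; remaining substrate measured by HPLC-MS/MS; IC50 from curve fitting.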

[2] = target: T2, Fatty-acid amide hydrolase 1 (Rattus norvegicus, UniProt P97612); assay: Inhibition of rat FAAH expressed in HEK293 cells using [3H]AEA as substrate after 30 mins HPLC-MS/MS analysis; assay type: cell-based; details: in the assay text read “anandamide” for “[3H]AEA”
T2 sequence (P97612 whole entry): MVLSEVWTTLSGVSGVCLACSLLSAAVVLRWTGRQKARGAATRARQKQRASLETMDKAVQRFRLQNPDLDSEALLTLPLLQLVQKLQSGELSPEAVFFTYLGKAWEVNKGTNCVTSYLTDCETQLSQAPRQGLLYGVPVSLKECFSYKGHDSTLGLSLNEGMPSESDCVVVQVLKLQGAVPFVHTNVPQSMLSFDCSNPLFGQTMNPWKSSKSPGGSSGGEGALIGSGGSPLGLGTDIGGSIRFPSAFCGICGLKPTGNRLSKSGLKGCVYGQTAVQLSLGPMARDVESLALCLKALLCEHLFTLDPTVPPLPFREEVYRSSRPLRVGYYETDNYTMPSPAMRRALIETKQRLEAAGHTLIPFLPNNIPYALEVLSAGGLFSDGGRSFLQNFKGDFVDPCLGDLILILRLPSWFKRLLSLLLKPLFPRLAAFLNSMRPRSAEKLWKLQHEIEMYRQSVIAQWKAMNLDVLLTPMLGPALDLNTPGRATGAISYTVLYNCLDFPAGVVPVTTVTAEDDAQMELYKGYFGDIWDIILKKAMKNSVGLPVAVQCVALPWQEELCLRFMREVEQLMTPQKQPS
In short: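 Lysate supernatant from HEK293 cells overexpressing rat FAAH (sonication in Tris-sucrose, 800 × g spin). 30 µg protein incubated at 37 °C with 25 µM anandamide in 50 mM Tris-HCl pH 8.0 containing 0.05% fatty-acid-free BSA. Quenched with methanol containing heptadecanoic acid internal standard; remaining substrate quantified by HPLC-MS/MS; IC50 by curve fitting.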

[3] = target: T3, N-acylethanolamine-hydrolyzing acid amidase (Rattus norvegicus) (UniProt Q5KTC7); assay: Reversible inhibition of rat NAAA expressed in HEK293 cells at 5 uM using heptadecenoylethanolamide as substrate after 8 hrs by rapid dilution based HPLC-MS/MS analysis; assay type: cell-based
T3 sequence (whole entry): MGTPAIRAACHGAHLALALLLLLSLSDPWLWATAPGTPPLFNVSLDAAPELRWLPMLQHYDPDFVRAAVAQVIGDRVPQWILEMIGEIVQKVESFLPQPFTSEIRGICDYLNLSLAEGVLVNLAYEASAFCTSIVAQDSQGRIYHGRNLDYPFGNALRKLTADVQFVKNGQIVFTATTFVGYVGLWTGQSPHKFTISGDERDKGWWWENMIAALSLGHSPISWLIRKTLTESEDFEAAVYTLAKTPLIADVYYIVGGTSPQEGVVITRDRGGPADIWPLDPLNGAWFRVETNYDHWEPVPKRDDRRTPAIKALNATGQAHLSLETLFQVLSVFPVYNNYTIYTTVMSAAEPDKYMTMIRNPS

[4] = Half life in pH 5 phosphate buffer by HPLC analysis; assay type: physicochemical
In short: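 Compound at 1 µM final (DMSO ≤1%) in 50 mM phosphate buffer pH 5.0, held at 37 °C for 16 h; remaining compound determined by HPLC.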

[5] = Half life in rat 80% plasma by HPLC analysis; assay type: ADME, cell-free
In short: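 Fresh rat plasma diluted to 80% (v/v) with PBS pH 7.4. Compound added to 1 µM final (DMSO ≤1%), incubated at 37 °C for 16 h; remaining compound measured by HPLC.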

Mus musculus [6] = assay: Anti-inflammatory activity in mouse model of LPS-induced acute lung injury assessed as reduction in leukocytes in lungs at 30 mg/kg, po qd for 5 days by hematoxylin and eosin staining-based light microscopic analysis; assay type: functional, organism-based
In short: (§1)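 129s mice (20-22 g), randomly grouped at 6-8 per group. Under anesthesia they received intratracheal LPS (7 mg/kg) in PBS. From the day of LPS they got oral dosing once daily at 30 mg/kg in saline with 5% PEG 400 and 5% Tween 80, or vehicle alone. Killed 5 days after LPS. Lungs were fixed in paraformaldehyde at 4 °C, paraffin-embedded, cut at 5 µm and H&E-stained.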

Mus musculus [7] = assay: Anti-inflammatory activity in mouse model of LPS-induced acute lung injury assessed as reduction in lung edema at 30 mg/kg, po qd for 5 days by hematoxylin and eosin staining-based light microscopic analysis; assay type: functional, organism-based; in short: as §1
Mus musculus [8] = assay: Anti-inflammatory activity in mouse model of LPS-induced acute lung injury at 30 mg/kg, po qd for 5 days co-treated with 2 mg/kg, ip bid PPAR-alpha antagonist MK886 by hematoxylin and eosin staining-based light microscopic analysis; assay type: functional, organism-based
In short: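 129s mice (20-22 g), 6-8 per group, were anesthetized and given intratracheal LPS (7 mg/kg) in PBS. Oral dosing at 30 mg/kg once daily (vehicle: saline, 5% PEG 400, 5% Tween 80) started on the LPS day, together with MK886 at 2 mg/kg i.p. Sacrifice at day 5. Lungs were fixed in paraformaldehyde, embedded in paraffin, sectioned at 5 µm and stained with H&E.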

[9] = Half life in pH 7.4 tris-HCl buffer by HPLC analysis
[10] = target: T2, Fatty-acid amide hydrolase 1; assay: Inhibition of rat FAAH expressed in HEK293 cells using anandamide as substrate after 30 mins HPLC-MS/MS analysis
[11] = target: T4, Acid ceramidase (Rattus norvegicus) (UniProt Q6P7S1); assay: Inhibition of rat acid ceramidase at 100 uM using N-lauroylceramide as substrate after 30 mins by LC-MS analysis relative to control
T4 sequence (whole entry): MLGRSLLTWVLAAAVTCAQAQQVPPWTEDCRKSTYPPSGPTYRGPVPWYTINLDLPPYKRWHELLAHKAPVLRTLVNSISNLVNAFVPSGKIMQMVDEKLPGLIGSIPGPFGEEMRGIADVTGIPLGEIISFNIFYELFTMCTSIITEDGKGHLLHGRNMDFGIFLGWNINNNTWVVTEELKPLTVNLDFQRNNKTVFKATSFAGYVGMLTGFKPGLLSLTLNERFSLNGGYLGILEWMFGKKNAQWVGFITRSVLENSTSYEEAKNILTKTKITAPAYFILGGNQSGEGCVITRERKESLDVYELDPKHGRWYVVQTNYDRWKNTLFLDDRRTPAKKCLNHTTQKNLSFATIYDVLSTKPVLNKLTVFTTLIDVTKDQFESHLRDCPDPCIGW
In short: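 100 µg recombinant rat acid ceramidase incubated for 30 min at 37 °C in 50 mM phosphate pH 5.0 with 0.1% Triton X-100, 3 mM DTT, 100 µM N-lauroylceramide substrate and test compound. Stopped with methanol containing 1 nmol heptadecanoic acid; products analysed by LC/MS.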

Rattus norvegicus = species: Rattus norvegicus; assay: Selectivity ratio of IC50 for rat FAAH expressed in HEK293 cells to IC50 for rat […]; assay type: cell-based

Structure (SMILES) | IC50 [1] [µM] | further results
O=C(/C=C/c1ccc(-c2ccccc2)cc1)N1CCCC1 | 1.5 | IC50 [2]: 550 µM; inhibition [3]: Active; half-life [4]: > 16 h; half-life [5]: > 16 h; Activity (Mus musculus [6]): Active; Activity (Mus musculus [7]): Active; Activity (Mus musculus [8]): inactive; half-life [9]: > 16 h
O=C(CCc1ccc(-c2cccc(Cl)c2)cc1)N1CCCC1 | 25.4 | 
O=C(CCCCCCc1ccccc1Cl)N1CCCC1 | > 100 | 
COC(=O)c1ccc(CCCCCCC(=O)N2CCCC2)cc1 | > 100 | 
Cc1ccc(-c2ccc(CCC(=O)N3CCCC3)cc2)cc1 | 33.2 | 
O=C(CCc1ccc(-c2ccc(F)cc2)cc1)N1CCCC1 | 3.4 | 
O=C(CCC1CCC(Oc2ccccc2)CC1)N1CCCC1 (centres undefined) | 2.8 | IC50 [2]: 45.1 µM
O=C(CCc1ccc(-c2ccccc2F)cc1)N1CCCC1 | 2.8 | 
O=C(/C=C/C=C/c1ccc2c(c1)OCO2)N1CCCC1 [TRICHOSTACHINE] | 4.1 | IC50 [10]: 61.3 µM
O=C(CCc1ccc(C2CCCCC2)cc1)N1CCCC1 | 0.5 | inhibition [11]: < 10%; Ratio IC50 (Rattus norvegicus): > 200
Cc1cccc(-c2ccc(CCC(=O)N3CCCC3)cc2)c1 | 16.5 | 
O=C(CCc1ccc(OC2CCCCC2)cc1)N1CCCC1 | 0.7 | 
O=C(CCCC/C=C/c1cccc(OCc2ccccc2)c1)N1CCCC1 | > 100 | 
COc1ccc(CCCCCCC(=O)N2CCCC2)cc1 | 35.4 | 
O=C(O)c1ccc(CCCCCCC(=O)N2CCCC2)cc1 | > 100 | 
O=C(CCCCCCc1ccc(F)cc1)N1CCCC1 | 8 | 
Cc1ccc(CCCCCCC(=O)N2CCCC2)cc1 | 9.6 | 
O=C(CCCCCCc1ccccn1)N1CCCC1 | > 100 | 
O=C(CCc1ccc(Oc2ccccc2)cc1)N1CCCC1 | > 100 | IC50 [2]: 120 µM
CCCc1cccc(CCCCCCC(=O)N2CCCC2)c1 | > 100 | 
O=C(CCc1ccc(-c2cccc(F)c2)cc1)N1CCCC1 | 1.8 | 
CCCc1ccc(CCCCCCC(=O)N2CCCC2)cc1 | > 100 | 
O=C(CCCCCCc1ccc(Cl)cc1)N1CCCC1 | 34.5 | 
O=C(CCCCCCc1cccc(O)c1)N1CCCC1 | > 100 | 
O=C(CCc1ccc(-c2ccc3c(c2)OCO3)cc1)N1CCCC1 | > 100 | IC50 [2]: 91 µM
